Values after ≈ are worked out from the molar mass of the structure shown.
Target: T1, Nuclear factor erythroid 2-related factor 2 (Homo sapiens) (UniProt Q16236)
T1 sequence (whole entry): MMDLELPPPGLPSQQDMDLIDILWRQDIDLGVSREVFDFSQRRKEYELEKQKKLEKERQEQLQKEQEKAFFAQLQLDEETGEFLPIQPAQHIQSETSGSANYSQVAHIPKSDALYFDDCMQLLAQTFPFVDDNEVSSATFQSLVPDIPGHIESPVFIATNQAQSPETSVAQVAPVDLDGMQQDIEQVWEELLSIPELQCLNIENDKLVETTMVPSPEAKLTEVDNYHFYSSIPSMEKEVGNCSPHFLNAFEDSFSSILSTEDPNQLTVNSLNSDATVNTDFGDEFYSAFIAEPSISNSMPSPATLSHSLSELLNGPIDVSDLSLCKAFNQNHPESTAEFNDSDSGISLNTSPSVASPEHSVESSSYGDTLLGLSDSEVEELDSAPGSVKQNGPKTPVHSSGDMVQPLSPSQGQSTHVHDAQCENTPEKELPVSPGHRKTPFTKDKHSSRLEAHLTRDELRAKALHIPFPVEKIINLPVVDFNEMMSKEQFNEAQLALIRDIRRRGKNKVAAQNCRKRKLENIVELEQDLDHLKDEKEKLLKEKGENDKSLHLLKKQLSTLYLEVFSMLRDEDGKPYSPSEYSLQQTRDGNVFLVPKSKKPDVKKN
Assay: Activation of Nrf2 in human HepG2-ARE-C8 cells assessed as induction of ARE-mediated luciferase activity at 0.01 uM after 24 hrs by luciferase reporter gene assay relative to control
Assay type: cell-based
Conditions: not given
Outline: (§1)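 HepG2-ARE-C8 cells stably carrying ARE-luciferase, grown in DMEM with 10% FBS at 37 °C and 5% CO2. Seeded at 5 × 10^4 cells/well, left overnight, then given compound diluted from a 10 mM DMSO stock for 24 h. Cells lysed and luciferase read as RLU. Inductivity = (RLUtest − RLUblank)/(RLUcontrol − RLUblank), with DMSO as control. Mean ± SEM of three experiments.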

Activity	SMILES
2.68	Fc1ccc(-c2nc(-c3ccc(Br)cc3)no2)cc1F
1.68	Fc1ccc(-c2nc(-c3ccc4nc[nH]c4c3)no2)cc1Br
0.33	Clc1ccc(-c2nc(-c3ccc4nc[nH]c4c3)no2)cc1

Further lines, the compound ahead of its results:

SMILES	Activity
CC(C)(C)c1ccc(-c2noc(-c3ccc(F)c(F)c3)n2)cc1	1.35
CC(=O)c1ccc(-c2noc(-c3ccc(F)c(F)c3)n2)cc1	1.25
Fc1cccc(-c2noc(-c3ccc(F)c(F)c3)n2)c1	0.92

System: HepG2
Assay: Cytotoxicity against human HepG2 cells at 80 uM after 24 hrs by MTT assay
Assay type: cell-based
Conditions: hepg2, 24 h

SMILES	Activity
CC(C)(C)c1ccc(-c2noc(-c3ccc(F)c(F)c3)n2)cc1	Non-Toxic
Fc1ccc(-c2nc(-c3ccc(Br)cc3)no2)cc1F	Non-Toxic
Fc1ccc(-c2nc(-c3ccc4nc[nH]c4c3)no2)cc1Br	Non-Toxic
CC(=O)c1ccc(-c2noc(-c3ccc(F)c(F)c3)n2)cc1	Non-Toxic
Fc1cccc(-c2noc(-c3ccc(F)c(F)c3)n2)c1	Non-Toxic
Clc1ccc(-c2nc(-c3ccc4nc[nH]c4c3)no2)cc1	Non-Toxic

Target: T1, Nuclear factor erythroid 2-related factor 2 (Homo sapiens)
Assay: Activation of Nrf2 in human HepG2-ARE-C8 cells assessed as induction of ARE-mediated luciferase activity at 0.1 uM after 24 hrs by luciferase reporter gene assay relative to control
Assay type: cell-based
Conditions: not given
Outline: as §1

Activity	SMILES
3.78	Fc1ccc(-c2nc(-c3ccc(Br)cc3)no2)cc1F
1.36	Fc1ccc(-c2nc(-c3ccc4nc[nH]c4c3)no2)cc1Br
0.72	Clc1ccc(-c2nc(-c3ccc4nc[nH]c4c3)no2)cc1

Further lines, the compound ahead of its results:

SMILES	Activity
CC(C)(C)c1ccc(-c2noc(-c3ccc(F)c(F)c3)n2)cc1	2.88
CC(=O)c1ccc(-c2noc(-c3ccc(F)c(F)c3)n2)cc1	2.03
Fc1cccc(-c2noc(-c3ccc(F)c(F)c3)n2)c1	1.81

Target: T1, Nuclear factor erythroid 2-related factor 2 (Homo sapiens)
Assay: Activation of Nrf2 in human HepG2-ARE-C8 cells assessed as induction of ARE-mediated luciferase activity at 1 uM after 24 hrs by luciferase reporter gene assay relative to control
Assay type: cell-based
Conditions: not given
Outline: as §1

Activity	SMILES
4.49	Fc1ccc(-c2nc(-c3ccc(Br)cc3)no2)cc1F
1.89	Fc1ccc(-c2nc(-c3ccc4nc[nH]c4c3)no2)cc1Br
1.64	Clc1ccc(-c2nc(-c3ccc4nc[nH]c4c3)no2)cc1

Second part, the compound before the results:

SMILES	Activity
CC(C)(C)c1ccc(-c2noc(-c3ccc(F)c(F)c3)n2)cc1	2.91
CC(=O)c1ccc(-c2noc(-c3ccc(F)c(F)c3)n2)cc1	2.04
Fc1cccc(-c2noc(-c3ccc(F)c(F)c3)n2)c1	2.05

Target: T1, Nuclear factor erythroid 2-related factor 2 (Homo sapiens)
Assay: Activation of Nrf2 in human HepG2-ARE-C8 cells assessed as induction of ARE-mediated luciferase activity at 20 uM after 24 hrs by luciferase reporter gene assay relative to control
Assay type: cell-based
Conditions: not given
Outline: as §1

Activity	SMILES
8.65	Fc1ccc(-c2nc(-c3ccc(Br)cc3)no2)cc1F
3.46	Fc1ccc(-c2nc(-c3ccc4nc[nH]c4c3)no2)cc1Br
15.5	Clc1ccc(-c2nc(-c3ccc4nc[nH]c4c3)no2)cc1

Further lines, the compound ahead of its results:

SMILES	Activity
CC(C)(C)c1ccc(-c2noc(-c3ccc(F)c(F)c3)n2)cc1	8.35
CC(=O)c1ccc(-c2noc(-c3ccc(F)c(F)c3)n2)cc1	2.61
Fc1cccc(-c2noc(-c3ccc(F)c(F)c3)n2)c1	2.76

Target: T1, Nuclear factor erythroid 2-related factor 2 (Homo sapiens)
Assay: Activation of Nrf2 in human HepG2-ARE-C8 cells assessed as induction of ARE-mediated luciferase activity at 40 uM after 24 hrs by luciferase reporter gene assay relative to control
Assay type: cell-based
Conditions: not given
Outline: as §1

Activity	SMILES
12.2	Fc1ccc(-c2nc(-c3ccc(Br)cc3)no2)cc1F
3.92	Fc1ccc(-c2nc(-c3ccc4nc[nH]c4c3)no2)cc1Br
18.5	Clc1ccc(-c2nc(-c3ccc4nc[nH]c4c3)no2)cc1

Continued, compound first:

SMILES	Activity
CC(C)(C)c1ccc(-c2noc(-c3ccc(F)c(F)c3)n2)cc1	13.2
CC(=O)c1ccc(-c2noc(-c3ccc(F)c(F)c3)n2)cc1	3.78
Fc1cccc(-c2noc(-c3ccc(F)c(F)c3)n2)c1	3.45

Target: T1, Nuclear factor erythroid 2-related factor 2 (Homo sapiens)
Assay: Activation of Nrf2 in human HepG2-ARE-C8 cells assessed as induction of ARE-mediated luciferase activity at 80 uM after 24 hrs by luciferase reporter gene assay relative to control
Assay type: cell-based
Conditions: not given
Outline: as §1

Activity	SMILES
18.2	Fc1ccc(-c2nc(-c3ccc(Br)cc3)no2)cc1F
4.84	Fc1ccc(-c2nc(-c3ccc4nc[nH]c4c3)no2)cc1Br
14.1	Clc1ccc(-c2nc(-c3ccc4nc[nH]c4c3)no2)cc1

Second part, the compound before the results:

SMILES	Activity
CC(C)(C)c1ccc(-c2noc(-c3ccc(F)c(F)c3)n2)cc1	24
CC(=O)c1ccc(-c2noc(-c3ccc(F)c(F)c3)n2)cc1	5.01
Fc1cccc(-c2noc(-c3ccc(F)c(F)c3)n2)c1	5.46

System: not listed separately
Assay: Lipophilicity, log D of the compound at pH 7.4 by potentiometric titration method
Assay type: physicochemical
Conditions: buffer
Outline: (§2)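 Intrinsic aqueous solubility and logD at pH 7.4 determined by Avdeef-Bucher potentiometric titration on a pION Gemini Profiler.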

logD	SMILES
3.92	CC(C)(C)c1ccc(-c2noc(-c3ccc(F)c(F)c3)n2)cc1
3.91	Fc1ccc(-c2nc(-c3ccc(Br)cc3)no2)cc1F

System: not listed separately
Assay: Intrinsic aqueous solubility of the compound by potentiometric titration method
Assay type: physicochemical
Conditions: not given
Outline: as §2

solubility [µM]	SMILES
91 (≈ 28.6 µg/mL)	CC(C)(C)c1ccc(-c2noc(-c3ccc(F)c(F)c3)n2)cc1
77 (≈ 26 µg/mL)	Fc1ccc(-c2nc(-c3ccc(Br)cc3)no2)cc1F

From ChEMBL document CHEMBL4265908, “Structure-activity and structure-property relationships of novel Nrf2 activators with a 1,2,4-oxadiazole core and their therapeutic effects on acetaminophen (APAP)-induced acute liver injury” (Eur J Med Chem, 2018)
